Reference: PubChem BioAssay
Calls of active or inactive are those of the source. Cut-off read from the data, not from the text of the source, unless noted: active = inhibition above about 30%; inactive = the rest.

What was measured:
[1] = SK-BR-3 cell growth inhibitors, pilot screen, 24 h, human (AID 572;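 active = viability at or below 10% of carrier control in both of two separate runs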;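 note: compound exposure lasted between 18 and 24 h rather than exactly 24 h; 100% = carrier-treated control wells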); conditions: SK-BR-3 viability, CellTiter-Glo luminescence, at 10 µM, stronger effect = lower value
[2] = HUVEC growth inhibition – cell-based, human, primary screen (AID 575;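 active = viability at or below 30% in both replicate assays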;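 note: 100% = median of untreated cell wells with 0.1% DMSO on each plate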); conditions: HUVEC proliferation, CellTiter-Glo luminescence, 72 h; at 10 µM; stronger effect = lower value
In short: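 Assay system: Primary human umbilical vein endothelial cells | Quantity: 1250 cells per well | Medium: Supplemented EBM, 2% fetal bovine serum | Detection: CellTiter-Glo luminescence measuring cellular ATP | Read-out: % viability vs DMSO wells | Plate: Collagen-coated 384-well format | Times: 72 h exposure, 37 °C, 5% CO2, 30 min RT equilibration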

[3] = growth inhibitors of H69AR lung tumor, primary screen, human, duplicate replicates (AID 580;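 active = viability at or under a set limit in both replicates, limit being median viability minus 3 SD, cut at about 48% in these data, passing the limit was not always enough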;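 note: 100% = mean luminescence of untreated wells and 0% = no signal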); conditions: H69AR lung tumor cells viability, ATP luminescence, 72 h; at 10 µM; stronger effect = lower value
[4] = reversal of MRP1-mediated doxorubicin resistance, pilot screen, H69AR cells, doxorubicin co-treatment (AID 601;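 active = viability loss from added drug above about 55%, and viability with drug at most 40%, in both replicates, limit read from the data, passing the limit was not always enough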); conditions: CellTiter-Glo, 72 h, at 10 µM; for differential viability (reversal): stronger effect = higher value
[5] = 384-well plate pilot, post-Golgi transport modulator project, inhibition of yeast transport mutant growth (AID 636; in the data active = inhibition above about 31%); conditions: absorbance 615 nm, about 18 h, stronger effect = higher value
[6] = growth suppression of yeast trafficking mutant, preliminary HTS, modulators of trafficking downstream of Golgi apparatus project, 1536-format plate, OD 615 nm (AID 637); conditions: yeast transport mutant growth, absorbance 615 nm, 18 h; stronger effect = higher value
[7] = H69AR cells + 2 uM doxorubicin, measured here: viability with 2 uM doxorubicin, stronger effect = lower value
[8] = H69AR cells, compound alone cytotoxicity

Row | SMILES | viability [1] | viability [2] | viability [3] | differential viability (reversal) ([4]; H69AR cells + 2 uM doxorubicin) | viability [4, 7] [%] | viability [4, 8] [%] | inhibition [5] | inhibition [6]
1 | Cc1ccc(S(=O)(=O)NCC(=O)OCN2C(=O)c3ccccc3C2=O)cc1 | 94% (inactive) | 99.6% (inactive) | 105% (inactive) | -10.3% (inactive) | 115 | 105 | -2.73% (inactive) | 0.16% (inactive)
2 | Cc1cccc(N2C(=O)CC(N(C(=O)c3ccco3)c3cccc(C)c3)C2=O)c1 (stereo not drawn) | 104% (inactive) | 98.8% (inactive) | 98.5% (inactive) | -3.33% (inactive) | 102 | 98.5 | 0% (inactive) | 6.13% (inactive)
3 | Cc1nc(CCNS(=O)(=O)c2cccs2)cs1 | 86% (inactive) | 105% (inactive) | 97.5% (inactive) | 11.5% (inactive) | 86 | 97.5 | 7.92% (inactive) | -12.8% (inactive)
4 | Cc1nc2ccccn2c(=O)c1CCN1CCC(C(=O)c2ccc(F)cc2)CC1 | 75% (inactive) | 83.6% (inactive) | 86.3% (inactive) | -15.1% (inactive) | 101 | 86.3 | 1.69% (inactive) | 17.2% (inactive)
5 | Cc1ccc(C)c(NS(=O)(=O)c2ccc(NC(=O)c3ccco3)cc2)c1 | 72% (inactive) | 78.5% (inactive) | 90.5% (inactive) | -5.62% (inactive) | 96.1 | 90.5 | -8.92% (inactive) | -6.91% (inactive)
6 | C=CCn1cnc2c(c1=O)c1nc3ccccc3nc1n2-c1ccc(C)cc1 | 105% (inactive) | 97.2% (inactive) | 86.9% (inactive) | -6.75% (inactive) | 93.7 | 86.9 | -5.48% (inactive) | -1.61% (inactive)
7 | O=C(CN1CCN(c2ccc(F)cc2)CC1)OCc1ccccc1 | 95% (inactive) | 105% (inactive) | 92.6% (inactive) | 7.9% (inactive) | 84.7 | 92.6 | -4.4% (inactive) | 3.64% (inactive)
8 | Cc1ccc(-n2ncc3c(=O)n(CC(=O)NCc4ccco4)cnc32)cc1 | 105% (inactive) | 76.5% (inactive) | 81.3% (inactive) | -12.3% (inactive) | 93.6 | 81.3 | 1.92% (inactive) | 1.77% (inactive)
9 | COC(=O)c1cccc(S(=O)(=O)N2CCC(C)CC2)c1 | 100% (inactive) | 105% (inactive) | 93.8% (inactive) | -4.31% (inactive) | 98.1 | 93.8 | 0.52% (inactive) | -3.44% (inactive)
10 | Nc1cc(N)nc(SCc2ccccc2)n1 | 94% (inactive) | 90.8% (inactive) | 85.6% (inactive) | -6.86% (inactive) | 92.4 | 85.6 | -0.68% (inactive) | 9.27% (inactive)
11 | CCOC(=O)CNC(=O)CSc1nc(N(C)C)nc(N2CCOCC2)n1 | 88% (inactive) | 98.1% (inactive) | 89.2% (inactive) | 2.04% (inactive) | 87.1 | 89.2 | -9.86% (inactive) | 6.45% (inactive)
12 | Cc1cc(Cl)ccc1OCC(=O)Nn1c(C)ccc1C | 68% (inactive) | 101% (inactive) | 94% (inactive) | 11.1% (inactive) | 82.9 | 94 | -1.37% (inactive) | -4.68% (inactive)
13 | CCOC(=O)c1c(C)[nH]c(C(=O)Cn2c(=O)c3c(ncn3CC)n(Cc3ccccc3)c2=O)c1C | 89% (inactive) | 98% (inactive) | 85.2% (inactive) | -4.88% (inactive) | 90.1 | 85.2 | -6.35% (inactive) | -2.73% (inactive)
14 | Cc1ccc(N2CCN(CCc3nc4cc(NS(C)(=O)=O)ccc4n3C)CC2)cc1 | 104% (inactive) | 110% (inactive) | 90.1% (inactive) | 3.72% (inactive) | 86.4 | 90.1 | -6.75% (inactive) | -5.74% (inactive)
15 | O=C(NCC1CCCO1)c1cc(-c2ccncc2)nc2ccc(S(=O)(=O)N3CCOCC3)cc12 (stereo not drawn) | 106% (inactive) | 111% (inactive) | 95.8% (inactive) | 8.86% (inactive) | 87 | 95.8 | -7.87% (inactive) | 4.18% (inactive)
16 | CCc1cn([C@H]2C[C@H](O)[C@@H](CO)O2)c(=O)[nH]c1=O | 120% (inactive) | 93.2% (inactive) | 85.9% (inactive) | 9.33% (inactive) | 76.6 | 85.9 | -0.26% (inactive) | 7.5% (inactive)
17 | CN(C)C(=O)CN(C)S(=O)(=O)c1ccc(Cl)cc1 | 139% (inactive) | 98.9% (inactive) | 97.9% (inactive) | -6.11% (inactive) | 104 | 97.9 | -6.3% (inactive) | 1.82% (inactive)
18 | CC(C)CN(C(=O)c1ccc(=O)n(C)n1)c1nc2ccccc2s1 | 94% (inactive) | 107% (inactive) | 90.2% (inactive) | 4.96% (inactive) | 85.2 | 90.2 | -1.08% (inactive) | 1.09% (inactive)

Row | SMILES | viability [1] | viability [2] | viability [3] | differential viability (reversal) ([4]; H69AR cells + 2 uM doxorubicin) | viability [4, 7] [%] | viability [4, 8] [%] | inhibition [5] | inhibition [6]
19 | O=C(Cn1[nH]c(=O)c2ccccc2c1=O)OCC(=O)N1CCCc2ccccc21 | 90% (inactive) | 101% (inactive) | 102% (inactive) | 13.7% (inactive) | 88.7 | 102 | -5.73% (inactive) | -2.55% (inactive)
20 | NC(=O)OCC(COC(N)=O)c1ccccc1 | 132% (inactive) | 89.3% (inactive) | 90.7% (inactive) | -6.82% (inactive) | 97.5 | 90.7 | -0.13% (inactive) | 2% (inactive)
21 | CCC1CCCCN1S(=O)(=O)c1ccc(C(=O)Nc2nnc(-c3ccccc3Cl)o2)cc1 (stereo not drawn) | 74% (inactive) | 13.5% (active) | 20.1% (active) | -21.7% (inactive) | 41.8 | 20.1 | -0.13% (inactive) | 11.6% (inactive)
22 | COc1ccccc1N(CC(=O)NC1CCCC1)C(=O)CCC(=O)Nc1cc(C)on1 | 98% (inactive) | 102% (inactive) | 85.3% (inactive) | -1.76% (inactive) | 87.1 | 85.3 | -2% (inactive) | 9.82% (inactive)
23 | C=CCn1c(SCC(=O)C(C)(C)C)nnc1-c1ccccn1 | 88% (inactive) | 94.4% (inactive) | 92.2% (inactive) | -0.455% (inactive) | 92.6 | 92.2 | -7.57% (inactive) | -3.64% (inactive)
24 | CC(C)(C)n1ncc2c(=O)n(CC(=O)NCc3ccc(F)cc3)cnc21 | 95% (inactive) | 63.4% (inactive) | 14.6% (active) | -59.8% (inactive) | 74.4 | 14.6 | 2.43% (inactive) | -5.27% (inactive)
25 | CCCCCCn1c(CN2CCCC(C)C2)nc2c1c(=O)n(C)c(=O)n2C (stereo not drawn) | 57% (inactive) | 111% (inactive) | 101% (inactive) | 7.51% (inactive) | 93.1 | 101 | -7.12% (inactive) | 2.36% (inactive)
26 | CC(C)CC(c1nnnn1C(C)(C)C)N1CCN(C2CCCC2)CC1 (stereo not drawn) | 101% (inactive) | 96.6% (inactive) | 95.2% (inactive) | 10.4% (inactive) | 84.8 | 95.2 | -7.33% (inactive) | 2.91% (inactive)
27 | CCCCOc1ccc(S(=O)(=O)n2c(C)nc3ccccc32)cc1 | 138% (inactive) | 53.2% (inactive) | 87.1% (inactive) | -7.77% (inactive) | 94.8 | 87.1 | -3.38% (inactive) | 1.33% (inactive)
28 | Cc1cc(NS(=O)(=O)c2ccc(N)cc2)no1 | 111% (inactive) | 98.9% (inactive) | 88.9% (inactive) | -12.6% (inactive) | 101 | 88.9 | 1.56% (inactive) | -3.5% (inactive)
29 | CCN(CC)S(=O)(=O)c1ccc(F)c(C(=O)NCCC(C)C)c1 | 82% (inactive) | 95% (inactive) | 90.9% (inactive) | 6.46% (inactive) | 84.4 | 90.9 | -0.54% (inactive) | -2.73% (inactive)
30 | Cc1cccc(N(CC(=O)Nc2ccc(CC#N)cc2)S(C)(=O)=O)c1 | 108% (inactive) | 105% (inactive) | 97% (inactive) | 10.8% (inactive) | 86.2 | 97 | -10.8% (inactive) | 2.74% (inactive)
31 | O=C(O)CCc1ccc(-c2cccs2)n1NC(=O)c1ccccc1Br | 96% (inactive) | 104% (inactive) | 106% (inactive) | 16% (inactive) | 89.5 | 106 | -6.71% (inactive) | 4.36% (inactive)
32 | COCCn1nnnc1C(c1cc2ccc(OC)cc2[nH]c1=O)N1CCc2ccccc2C1 (stereo not drawn) | 89% (inactive) | 90.4% (inactive) | 85.6% (inactive) | -13.3% (inactive) | 98.9 | 85.6 | -1.64% (inactive) | 4.52% (inactive)
33 | COc1ccc(C(=O)NCCC(C)C)cc1S(=O)(=O)N1CCOCC1 | 98% (inactive) | 98.8% (inactive) | 102% (inactive) | 7.34% (inactive) | 94.2 | 102 | -9.86% (inactive) | 2.73% (inactive)
34 | Cc1ccc(-c2nnc3c4ccccc4c(C)nn23)cc1NC(=O)c1ccco1 | 81.5% (inactive) | 98.2% (inactive) | 91.8% (inactive) | -3.85% (inactive) | 95.7 | 91.8 | -5.27% (inactive) | 6.51% (inactive)
35 | Cc1nc2sccn2c(=O)c1CCN1CCC(=C(c2ccc(F)cc2)c2ccc(F)cc2)CC1 | 111% (inactive) | 11.5% (active) | 85.7% (inactive) | -2.19% (inactive) | 87.8 | 85.7 | 1.04% (inactive) | 6.17% (inactive)
36 | CC(=O)[C@H]1[C@H](C#N)C[C@H]2[C@@H]3CC=C4C[C@@H](O)CC[C@]4(C)[C@H]3CC[C@@]21C | 136% (inactive) | 103% (inactive) | 87% (inactive) | 1.78% (inactive) | 85.2 | 87 | -2.73% (inactive) | 7.33% (inactive)
